In ChEMBL document CHEMBL2380296, “Structure-based design and optimization of 2-aminothiazole-4-carboxamide as a new class of CHK1 inhibitors” (Bioorg Med Chem Lett, 2013):

What was measured:
[1] = Plasma concentration in rat at 10 mg/kg, po measured at 1 hr; format: ADME, organism-based; parameters: dose 10 mg/kg, route oral
[2] = target: Calcium/calmodulin-dependent protein kinase type IV (Homo sapiens, UniProt Q16566); test: Inhibition of human CAMK4
[3] = Plasma concentration in rat at 10 mg/kg, po measured at 6 hrs; format: ADME, organism-based; parameters: dose 10 mg/kg, route oral
[4] = target: RAC-alpha serine/threonine-protein kinase (Homo sapiens, UniProt P31749); test: Inhibition of human AKT1
Chain of RAC-alpha serine/threonine-protein kinase (P31749 whole entry): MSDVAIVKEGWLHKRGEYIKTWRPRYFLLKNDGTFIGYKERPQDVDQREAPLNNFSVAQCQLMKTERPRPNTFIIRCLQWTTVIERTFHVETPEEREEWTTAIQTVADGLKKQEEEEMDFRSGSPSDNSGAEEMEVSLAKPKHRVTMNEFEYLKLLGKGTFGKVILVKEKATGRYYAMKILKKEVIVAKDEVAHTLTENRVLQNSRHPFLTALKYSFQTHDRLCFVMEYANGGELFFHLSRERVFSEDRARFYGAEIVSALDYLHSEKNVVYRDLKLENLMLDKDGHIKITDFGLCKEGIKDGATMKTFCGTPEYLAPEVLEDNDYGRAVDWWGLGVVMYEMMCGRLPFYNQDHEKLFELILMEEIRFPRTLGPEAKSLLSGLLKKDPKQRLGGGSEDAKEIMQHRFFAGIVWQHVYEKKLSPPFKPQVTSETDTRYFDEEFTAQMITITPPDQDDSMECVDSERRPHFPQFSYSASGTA

[5] = target: T1, hERG (KCNH2) (Homo sapiens, UniProt Q12809); test: Inhibition of human ERG expressed in mouse L929 cells at 1 uM by IonWorks assay relative to control; format: cell-based; conditions: mouse L929 cells expressing human ERG
T1 sequence (Q12809 whole entry): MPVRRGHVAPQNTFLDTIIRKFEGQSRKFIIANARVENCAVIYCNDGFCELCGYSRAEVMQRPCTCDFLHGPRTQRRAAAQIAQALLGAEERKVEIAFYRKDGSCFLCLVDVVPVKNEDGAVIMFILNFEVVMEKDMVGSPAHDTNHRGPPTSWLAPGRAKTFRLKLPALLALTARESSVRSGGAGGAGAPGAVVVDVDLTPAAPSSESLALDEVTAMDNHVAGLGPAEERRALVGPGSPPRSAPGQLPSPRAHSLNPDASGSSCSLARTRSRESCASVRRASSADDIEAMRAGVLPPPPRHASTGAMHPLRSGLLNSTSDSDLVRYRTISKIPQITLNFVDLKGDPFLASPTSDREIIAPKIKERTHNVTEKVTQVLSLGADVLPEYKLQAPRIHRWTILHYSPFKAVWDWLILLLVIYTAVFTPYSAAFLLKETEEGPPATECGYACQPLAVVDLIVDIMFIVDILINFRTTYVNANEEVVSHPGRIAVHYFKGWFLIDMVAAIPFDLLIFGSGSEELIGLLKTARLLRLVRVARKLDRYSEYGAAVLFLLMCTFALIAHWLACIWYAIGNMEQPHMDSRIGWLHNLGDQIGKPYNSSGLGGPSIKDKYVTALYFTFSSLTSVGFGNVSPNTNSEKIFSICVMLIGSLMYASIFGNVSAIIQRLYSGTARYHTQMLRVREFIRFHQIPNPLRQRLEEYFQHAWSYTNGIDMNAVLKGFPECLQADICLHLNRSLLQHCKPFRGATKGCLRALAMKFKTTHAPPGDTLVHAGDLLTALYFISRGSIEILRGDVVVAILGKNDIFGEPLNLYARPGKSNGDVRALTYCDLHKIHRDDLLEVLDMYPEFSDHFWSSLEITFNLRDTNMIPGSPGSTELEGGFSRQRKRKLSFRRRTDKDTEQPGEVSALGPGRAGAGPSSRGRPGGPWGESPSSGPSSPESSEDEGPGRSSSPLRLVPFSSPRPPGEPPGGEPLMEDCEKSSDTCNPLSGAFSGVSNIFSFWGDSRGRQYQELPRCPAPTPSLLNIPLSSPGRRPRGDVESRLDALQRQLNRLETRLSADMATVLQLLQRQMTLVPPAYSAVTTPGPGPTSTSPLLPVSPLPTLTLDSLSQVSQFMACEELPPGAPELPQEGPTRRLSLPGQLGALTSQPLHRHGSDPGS

[6] = target: T1, hERG (KCNH2); test: Inhibition of human ERG transfected in CHO cells at 5 ug/mL by rubidium efflux assay relative to control; format: cell-based; conditions: CHO cells transfected with human ERG
[7] = target: T1, hERG (KCNH2); test: Inhibition of human ERG transfected in CHO cells at 1.5 ug/mL by rubidium efflux assay relative to control; format: cell-based; conditions: CHO cells transfected with human ERG
[8] = target: Cannabinoid receptor 1 (Homo sapiens) (UniProt P21554); test: Inhibition of CB1 receptor (unknown origin) at 20 ug/mL relative to control
[9] = target: T2, Cytochrome P450 2D6 (Homo sapiens, UniProt P10635); test: Time-dependent inhibition of CYP2D6 in human liver microsomes using dextromethorphan as substrate incubated for 30 mins prior to substrate addition measured after 30 mins by LC-MS/MS analysis; format: ADME, Microsome
T2 sequence (P10635 whole entry): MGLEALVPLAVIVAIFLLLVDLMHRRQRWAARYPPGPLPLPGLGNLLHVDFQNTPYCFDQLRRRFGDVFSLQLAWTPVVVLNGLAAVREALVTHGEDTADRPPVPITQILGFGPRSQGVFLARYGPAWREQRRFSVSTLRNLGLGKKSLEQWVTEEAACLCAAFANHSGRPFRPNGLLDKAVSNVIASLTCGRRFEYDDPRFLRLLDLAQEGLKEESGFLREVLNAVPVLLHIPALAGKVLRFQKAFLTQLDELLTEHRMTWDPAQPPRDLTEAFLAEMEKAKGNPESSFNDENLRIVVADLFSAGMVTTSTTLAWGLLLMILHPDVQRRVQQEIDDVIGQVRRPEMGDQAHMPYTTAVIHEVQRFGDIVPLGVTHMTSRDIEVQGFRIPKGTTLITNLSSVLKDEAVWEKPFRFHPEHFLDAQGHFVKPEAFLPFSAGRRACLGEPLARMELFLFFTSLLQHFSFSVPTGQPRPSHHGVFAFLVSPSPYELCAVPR

[10] = target: T3, Cytochrome P450 3A4 (Homo sapiens, UniProt P08684); test: Time-dependent inhibition of CYP3A4 in human liver microsomes using 6beta-hydroxylase as substrate incubated for 30 mins prior to substrate addition measured after 30 mins by LC-MS/MS analysis; format: ADME, Microsome
T3 sequence (P08684 whole entry): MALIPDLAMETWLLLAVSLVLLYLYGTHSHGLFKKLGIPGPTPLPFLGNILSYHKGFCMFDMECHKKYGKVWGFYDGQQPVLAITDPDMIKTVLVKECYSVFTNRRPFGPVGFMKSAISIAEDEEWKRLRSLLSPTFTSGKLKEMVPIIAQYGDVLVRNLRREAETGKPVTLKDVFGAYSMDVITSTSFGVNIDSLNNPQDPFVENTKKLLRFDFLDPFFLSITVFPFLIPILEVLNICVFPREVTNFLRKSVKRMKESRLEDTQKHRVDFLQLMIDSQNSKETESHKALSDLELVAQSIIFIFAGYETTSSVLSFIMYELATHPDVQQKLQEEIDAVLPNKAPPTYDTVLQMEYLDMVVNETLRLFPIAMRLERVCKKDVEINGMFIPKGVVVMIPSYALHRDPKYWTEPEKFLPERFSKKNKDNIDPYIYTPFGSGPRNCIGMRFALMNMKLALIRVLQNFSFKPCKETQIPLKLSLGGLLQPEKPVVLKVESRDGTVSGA

[11] = target: Cytochrome P450 2C9 (Homo sapiens, UniProt P11712); test: Inhibition of CYP2C9 in human liver microsomes using tolbutamide as substrate by LC-MS/MS analysis; format: ADME, Microsome
[12] = target: T2, Cytochrome P450 2D6; test: Inhibition of CYP2D6 in human liver microsomes using dextromethorphan as substrate by LC-MS/MS analysis; format: ADME, Microsome
[13] = target: T3, Cytochrome P450 3A4; test: Inhibition of CYP3A4 in human liver microsomes using […] as substrate by LC-MS/MS analysis; format: ADME, Microsome
[14] = Tmax in rat at 10 mg/kg, po; format: ADME, organism-based; parameters: dose 10 mg/kg, route oral; conditions: in vivo
[15] = AUC in rat at 10 mg/kg, po; format: ADME, organism-based; parameters: dose 10 mg/kg, route oral; conditions: plasma
[16] = target: Vasopressin V2 receptor (Homo sapiens) (UniProt P30518); test: Inhibition of vasopressin V2 receptor (unknown origin) at 2 ug/mL relative to control
[17] = target: Vasopressin V1b receptor (Homo sapiens) (UniProt P47901); test: Inhibition of vasopressin V1b receptor (unknown origin) at 2 ug/mL relative to control
[18] = target: Vasopressin V1a receptor (Homo sapiens) (UniProt P37288); test: Inhibition of vasopressin V1a receptor (unknown origin) at 2 ug/mL relative to control
[19] = target: Oxytocin receptor (Homo sapiens) (UniProt P30559); test: Inhibition of oxytocin receptor (unknown origin) at 2 ug/mL relative to control
[20] = target: 5-hydroxytryptamine receptor 1A (Homo sapiens) (UniProt P08908); test: Inhibition of 5HT-1A receptor (unknown origin) at 2 ug/mL relative to control
[21] = target: Neuropeptide Y receptor type 5 (Homo sapiens) (UniProt Q15761); test: Inhibition of NPYY5 receptor (unknown origin) at 2 ug/mL relative to control
[22] = target: Muscarinic acetylcholine receptor M1 (Homo sapiens) (UniProt P11229); test: Inhibition of muscarinic M1 receptor (unknown origin) at 2 ug/mL relative to control
[23] = target: Histamine H1 receptor (Homo sapiens) (UniProt P35367); test: Inhibition of histamine H1 receptor (unknown origin) at 1 ug/mL relative to control
Chain of Histamine H1 receptor (Homo sapiens) (P35367 whole entry): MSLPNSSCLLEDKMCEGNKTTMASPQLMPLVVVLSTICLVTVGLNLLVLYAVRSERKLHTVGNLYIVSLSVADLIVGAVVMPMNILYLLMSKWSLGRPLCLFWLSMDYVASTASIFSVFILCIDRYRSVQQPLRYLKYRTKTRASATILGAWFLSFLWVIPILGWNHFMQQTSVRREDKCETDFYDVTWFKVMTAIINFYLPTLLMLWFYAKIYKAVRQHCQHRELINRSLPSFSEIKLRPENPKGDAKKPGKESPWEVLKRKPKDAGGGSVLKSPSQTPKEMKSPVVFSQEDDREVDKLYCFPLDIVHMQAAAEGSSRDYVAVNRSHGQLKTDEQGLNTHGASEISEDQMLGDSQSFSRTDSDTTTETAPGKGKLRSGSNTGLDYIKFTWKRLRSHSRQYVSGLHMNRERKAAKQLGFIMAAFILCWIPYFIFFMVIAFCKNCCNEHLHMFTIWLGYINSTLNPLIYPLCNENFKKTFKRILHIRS

[24] = target: D(2) dopamine receptor (Homo sapiens) (UniProt P14416); test: Inhibition of dopamine D2 receptor (unknown origin) at 2 ug/mL relative to control
[25] = target: D(1A) dopamine receptor (Homo sapiens) (UniProt P21728); test: Inhibition of dopamine D1 receptor (unknown origin) at 2 ug/mL relative to control
[26] = target: C-X-C chemokine receptor type 3 (Homo sapiens) (UniProt P49682); test: Inhibition of CXCR3 (unknown origin) at 2 ug/mL relative to control
[27] = Plasma concentration in rat at 10 mg/kg, po measured at 4 hrs; format: ADME, organism-based; parameters: dose 10 mg/kg, route oral
[28] = target: Alpha-2C adrenergic receptor (Homo sapiens) (UniProt P18825); test: Inhibition of adrenergic alpha-2C receptor (unknown origin) at 1 ug/mL relative to control
[29] = target: Alpha-2B adrenergic receptor (Homo sapiens) (UniProt P18089); test: Inhibition of adrenergic alpha-2B receptor (unknown origin) at 1 ug/mL relative to control
[30] = target: Alpha-2A adrenergic receptor (Homo sapiens) (UniProt P08913); test: Inhibition of adrenergic alpha-2A receptor (unknown origin) at 1 ug/mL relative to control
Chain of Alpha-2A adrenergic receptor (Homo sapiens) (P08913 whole entry): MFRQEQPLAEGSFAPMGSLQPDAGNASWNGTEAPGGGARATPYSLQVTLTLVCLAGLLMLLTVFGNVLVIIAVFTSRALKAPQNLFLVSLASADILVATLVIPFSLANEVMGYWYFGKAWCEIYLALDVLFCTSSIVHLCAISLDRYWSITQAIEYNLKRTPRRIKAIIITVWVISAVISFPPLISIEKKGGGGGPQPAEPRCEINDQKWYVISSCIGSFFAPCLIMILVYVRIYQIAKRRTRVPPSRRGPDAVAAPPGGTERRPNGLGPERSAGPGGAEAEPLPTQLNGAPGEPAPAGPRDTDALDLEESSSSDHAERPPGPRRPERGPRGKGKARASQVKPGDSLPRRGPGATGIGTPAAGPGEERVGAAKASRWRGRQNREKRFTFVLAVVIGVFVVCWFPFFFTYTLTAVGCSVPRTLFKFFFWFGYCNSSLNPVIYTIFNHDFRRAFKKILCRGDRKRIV

[31] = target: Alpha-1A adrenergic receptor (Homo sapiens) (UniProt P35348); test: Inhibition of adrenergic alpha-1A receptor (unknown origin) at 1 ug/mL relative to control
[32] = target: Adenosine receptor A2a (Homo sapiens) (UniProt P29274); test: Inhibition of adenosine A2A receptor (unknown origin) at 2 ug/mL relative to control
[33] = target: Adenosine receptor A1 (Homo sapiens) (UniProt P30542); test: Inhibition of adenosine A1 receptor (unknown origin) at 2 ug/mL relative to control
Chain of Adenosine receptor A1 (Homo sapiens) (P30542 whole entry): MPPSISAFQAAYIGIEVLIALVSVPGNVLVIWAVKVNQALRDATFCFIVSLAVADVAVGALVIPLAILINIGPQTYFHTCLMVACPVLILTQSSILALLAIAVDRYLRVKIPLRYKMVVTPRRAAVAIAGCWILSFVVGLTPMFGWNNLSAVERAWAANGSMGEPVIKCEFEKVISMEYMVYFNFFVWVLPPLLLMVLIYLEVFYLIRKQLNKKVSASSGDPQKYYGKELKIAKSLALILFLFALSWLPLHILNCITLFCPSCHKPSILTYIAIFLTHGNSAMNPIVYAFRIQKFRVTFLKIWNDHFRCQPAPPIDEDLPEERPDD

[34] = target: Ribosomal protein S6 kinase alpha-3 (Homo sapiens, UniProt P51812); test: Inhibition of human RSK2
[35] = target: Testis-specific serine/threonine-protein kinase 2 (Homo sapiens, UniProt Q96PF2); test: Inhibition of human TSSK2
[36] = target: Rho-associated protein kinase 2 (Homo sapiens, UniProt O75116); test: Inhibition of human ROCK2
[37] = target: Serine/threonine-protein kinase PLK3 (Homo sapiens, UniProt Q9H4B4); test: Inhibition of human PLK3
[38] = target: Serine/threonine-protein kinase 3 (Homo sapiens, UniProt Q13188); test: Inhibition of human MST2
[39] = target: Serine/threonine-protein kinase Nek2 (Homo sapiens, UniProt P51955); test: Inhibition of human NEK2
[40] = target: Hepatocyte growth factor receptor (Homo sapiens, UniProt P08581); test: Inhibition of human MET
[41] = target: Tyrosine-protein kinase JAK2 (Homo sapiens, UniProt O60674); test: Inhibition of human JAK2
Chain of Tyrosine-protein kinase JAK2 (O60674 whole entry): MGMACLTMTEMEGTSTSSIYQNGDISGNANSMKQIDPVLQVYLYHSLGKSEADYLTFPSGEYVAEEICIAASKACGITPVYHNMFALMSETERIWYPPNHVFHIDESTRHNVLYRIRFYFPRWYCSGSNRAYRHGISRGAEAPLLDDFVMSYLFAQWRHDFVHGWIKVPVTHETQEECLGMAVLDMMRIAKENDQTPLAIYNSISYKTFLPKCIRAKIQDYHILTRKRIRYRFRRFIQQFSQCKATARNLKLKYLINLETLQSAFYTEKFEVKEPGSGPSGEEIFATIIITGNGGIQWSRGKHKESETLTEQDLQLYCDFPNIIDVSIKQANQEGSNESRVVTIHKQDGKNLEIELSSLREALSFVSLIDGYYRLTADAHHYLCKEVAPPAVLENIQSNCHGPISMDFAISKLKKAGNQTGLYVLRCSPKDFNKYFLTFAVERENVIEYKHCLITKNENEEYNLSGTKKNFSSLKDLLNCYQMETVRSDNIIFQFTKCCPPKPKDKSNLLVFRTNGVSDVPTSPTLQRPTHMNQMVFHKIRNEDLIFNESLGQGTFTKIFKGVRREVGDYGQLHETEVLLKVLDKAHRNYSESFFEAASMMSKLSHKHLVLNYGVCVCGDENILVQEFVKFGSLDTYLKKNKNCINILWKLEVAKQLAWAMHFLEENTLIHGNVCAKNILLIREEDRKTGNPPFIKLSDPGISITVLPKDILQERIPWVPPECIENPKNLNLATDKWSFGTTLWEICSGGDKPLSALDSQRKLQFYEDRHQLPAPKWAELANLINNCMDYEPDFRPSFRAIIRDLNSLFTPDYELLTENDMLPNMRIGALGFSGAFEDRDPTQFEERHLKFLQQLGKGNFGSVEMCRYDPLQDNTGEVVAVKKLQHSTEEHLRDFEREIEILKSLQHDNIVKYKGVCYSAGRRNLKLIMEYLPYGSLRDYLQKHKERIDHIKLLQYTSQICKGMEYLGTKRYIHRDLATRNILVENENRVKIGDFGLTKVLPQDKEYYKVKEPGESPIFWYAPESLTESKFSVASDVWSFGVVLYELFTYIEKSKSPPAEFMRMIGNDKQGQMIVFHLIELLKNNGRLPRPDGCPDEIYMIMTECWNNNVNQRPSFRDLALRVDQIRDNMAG

[42] = target: Mitogen-activated protein kinase 1 (Homo sapiens, UniProt P28482); test: Inhibition of human ERK2
[43] = target: Casein kinase I isoform delta (Homo sapiens, UniProt P48730); test: Inhibition of human CSNK1D
[44] = target: Cyclin-dependent kinase 2 (Homo sapiens, UniProt P24941); test: Inhibition of human CDK2
How it was run: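 Biochemical kinase inhibition assay. Reported values are averages of duplicate or triplicate determinations, with a standard deviation of 10%.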

Question: Which concentration at 1 h [1] does the source give for `COc1ccc2c(c1)C(=O)N(c1nc(C(=O)Nc3cnccc3N3CCNCC3)cs1)C2` here?
Answer: 57 ng/mL

Question: What about the IC50 [2] of the same molecule?
Answer: 26 µM

Question: What about the concentration at 6 h [3] of the same molecule?
Answer: 252 ng/mL

Question: And the IC50 [4]?
Answer: 4.8 µM

Question: What about the inhibition at 1 µM [5] of the same molecule?
Answer: 4%

Question: And the inhibition at 5 ug/mL [6]?
Answer: 65%

Question: What about the inhibition at 1.5 ug/mL [7] of the same molecule?
Answer: 24%

Question: And the inhibition [8]?
Answer: 22.6%

Question: And the IC50 [9]?
Answer: > 30 µM

Question: And the IC50 [10]?
Answer: > 30 µM

Question: What about the IC50 [11] of the same molecule?
Answer: > 30 µM

Question: What about the IC50 [12] of the same molecule?
Answer: > 30 µM

Question: And the IC50 [13]?
Answer: > 30 µM

Question: And the Tmax [14]?
Answer: 6 h

Question: What about the AUC [15] of the same molecule?
Answer: 7.2 µM·h

Question: What about the inhibition [16] of the same molecule?
Answer: 20.4%

Question: And the inhibition [17]?
Answer: 6.1%

Question: And the inhibition [18]?
Answer: 10.9%

Question: What about the inhibition [19] of the same molecule?
Answer: 25.7%

Question: What about the inhibition [20] of the same molecule?
Answer: 12.8%

Question: What about the inhibition [21] of the same molecule?
Answer: 13.2%

Question: What about the inhibition [22] of the same molecule?
Answer: 43.8%

Question: And the inhibition [23]?
Answer: 21%

Question: What about the inhibition [24] of the same molecule?
Answer: 16.9%

Question: What about the inhibition [25] of the same molecule?
Answer: 2.8%

Question: And the inhibition [26]?
Answer: 8%

Question: What about the concentration at 4 h [27] of the same molecule?
Answer: 183 ng/mL

Question: And the inhibition [28]?
Answer: 13.8%

Question: What about the inhibition [29] of the same molecule?
Answer: 4.2%

Question: And the inhibition [30]?
Answer: 16.1%

Question: What about the inhibition [31] of the same molecule?
Answer: 23.7%

Question: What about the inhibition [32] of the same molecule?
Answer: -5.8%

Question: And the inhibition [33]?
Answer: -3.2%

Question: What about the IC50 [34] of the same molecule?
Answer: 1.3 µM

Question: And the IC50 [35]?
Answer: 8.9 µM

Question: And the IC50 [36]?
Answer: 6.8 µM

Question: And the IC50 [37]?
Answer: > 30 µM

Question: And the IC50 [38]?
Answer: 2.1 µM

Question: What about the IC50 [39] of the same molecule?
Answer: 9.5 µM

Question: And the IC50 [40]?
Answer: > 30 µM

Question: What about the IC50 [41] of the same molecule?
Answer: 21 µM

Question: What about the IC50 [42] of the same molecule?
Answer: 20 µM

Question: And the IC50 [43]?
Answer: > 30 µM

Question: What about the IC50 [44] of the same molecule?
Answer: > 30 µM
